Series [1] addresses T1, Progesterone receptor (Homo sapiens, UniProt P06401).
T1 sequence (P06401 whole entry): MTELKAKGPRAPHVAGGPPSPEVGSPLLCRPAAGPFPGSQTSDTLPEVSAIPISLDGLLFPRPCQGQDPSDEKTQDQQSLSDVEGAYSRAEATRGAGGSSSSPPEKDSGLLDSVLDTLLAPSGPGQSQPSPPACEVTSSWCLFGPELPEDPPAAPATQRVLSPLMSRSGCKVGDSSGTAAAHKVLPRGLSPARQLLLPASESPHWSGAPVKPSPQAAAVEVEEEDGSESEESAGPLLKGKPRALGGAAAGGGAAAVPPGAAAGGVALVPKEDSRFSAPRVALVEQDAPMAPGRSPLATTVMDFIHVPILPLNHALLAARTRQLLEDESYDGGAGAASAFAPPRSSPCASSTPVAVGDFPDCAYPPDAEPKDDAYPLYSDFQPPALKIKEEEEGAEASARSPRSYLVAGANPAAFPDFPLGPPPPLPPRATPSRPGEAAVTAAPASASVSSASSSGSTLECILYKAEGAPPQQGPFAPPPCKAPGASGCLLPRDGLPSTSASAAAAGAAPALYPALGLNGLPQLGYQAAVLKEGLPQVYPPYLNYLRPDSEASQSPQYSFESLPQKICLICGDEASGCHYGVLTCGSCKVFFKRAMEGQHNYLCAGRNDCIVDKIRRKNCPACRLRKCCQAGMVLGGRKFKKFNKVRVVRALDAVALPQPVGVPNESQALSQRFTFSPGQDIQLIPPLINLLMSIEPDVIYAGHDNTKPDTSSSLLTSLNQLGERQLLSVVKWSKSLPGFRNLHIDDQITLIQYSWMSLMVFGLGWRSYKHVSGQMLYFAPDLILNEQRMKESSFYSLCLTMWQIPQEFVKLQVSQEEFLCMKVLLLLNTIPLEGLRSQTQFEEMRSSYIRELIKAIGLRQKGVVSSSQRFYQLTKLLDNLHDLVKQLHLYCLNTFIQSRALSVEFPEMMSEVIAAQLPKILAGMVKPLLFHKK
The series is described as follows: Antagonist activity at progesterone receptor. In kind it is functional.

Series [2] addresses T2, Corticotropin-releasing factor receptor 1 (Homo sapiens, UniProt P34998).
T2 sequence (P34998 whole entry): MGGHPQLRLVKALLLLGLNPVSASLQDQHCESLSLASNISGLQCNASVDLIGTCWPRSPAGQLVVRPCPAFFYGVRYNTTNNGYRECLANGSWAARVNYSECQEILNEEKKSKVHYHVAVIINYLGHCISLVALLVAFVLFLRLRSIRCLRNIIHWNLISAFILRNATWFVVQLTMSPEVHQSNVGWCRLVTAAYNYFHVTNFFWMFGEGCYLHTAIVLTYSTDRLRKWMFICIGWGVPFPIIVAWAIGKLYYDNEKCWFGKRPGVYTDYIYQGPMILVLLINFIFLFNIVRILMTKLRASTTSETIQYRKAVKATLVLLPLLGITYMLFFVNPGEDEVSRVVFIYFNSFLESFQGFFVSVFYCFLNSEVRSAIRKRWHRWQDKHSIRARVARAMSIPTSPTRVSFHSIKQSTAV
Briefly: Antagonist activity at human recombinant CRF1 receptor expressed in CHO cells by cAMP assay. In kind it is functional, cell-based. The method in brief:
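CHO cells stably expressing recombinant human CRF-1 were grown in DMEM:F12 (1:1) with 10% FBS, 400 µg/ml Geneticin and 1% Glutamax at 37 °C, 5% CO2 to 70% confluence. 10,000 cells/well in PBS with 500 µM IBMX (final) were stimulated with hCRF (108 nM final) plus test compound. cAMP was read by HitHunter cAMP II kit. Compounds were tested repeatedly over a 0.5-log serial dilution series.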
(In general: Cyclic AMP is a second messenger, typically raised through Gs and lowered through Gi signalling.)

Series [3] is described as follows: Intrinsic clearance in liver microsomes. The class given is ADME, Microsome. Particulars: read-out: CLH. In general terms: Microsomes from liver hold many membrane-bound enzymes, among them those of drug oxidation.

A word on the IC50: it is the point on the concentration scale where inhibition reaches its midpoint. Low readings indicate greater potency in that assay, high ones weaker potency in that assay. Molecule `CC#C[C@]1(O)CC[C@H]2[C@@H]3CCC(=O)C(CCC(=O)O)=C3[C@@H](c3ccc(N(C)C=O)cc3)C[C@@]21C` registered an IC50 in series [1] of 430 nM.

As a reminder, the Ki is the dissociation constant of the complex between target and ligand, obtained from inhibition or displacement. For the molecule `CCCCN(CC)c1nc(C)nc2c1c(C)c(C=O)n2-c1c(C)cc(C)cc1C`, the Ki in series [2] stood at 52 nM.

Consider `CC#C[C@]1(O)CC[C@H]2[C@@H]3CCC4=CC(=O)CCC4=C3[C@@](Cl)(c3cc(Cl)c(N(C)C)c(Cl)c3)C[C@@]21C`, for which, in series [3], the microsomal CLint was found to be 76 µL/min/mg. In series [1], this molecule came in with an IC50 of 771 nM.

As for `CC#C[C@]1(O)CC[C@H]2[C@@H]3CCC4=CC(=O)CCC4=C3[C@@H](c3ccc(N(C)C)cc3)C[C@@]21C` [MIFEPRISTONE], the microsomal CLint in series [3] stood at 92.5 µL/min/mg.

With `CC#C[C@]1(O)CC[C@H]2[C@@H]3CCC4=CC(=O)CCC4=C3[C@@H](c3ccc(N(C)C=O)cc3)C[C@@]21C`, in series [3], the microsomal CLint was determined as 81 µL/min/mg. This molecule registered an IC50 in series [1] of 10 nM.

Regarding `CCCCN(CC)c1nc(C)nc2c1c(C)c(COC)n2-c1c(C)cc(C)cc1C`, the Ki in series [2] was 11 nM.

Turning to `CCCCN(CC)c1nc(C)nc2c1c(C)c(C)n2-c1c(C)cc(C)cc1C` [ANTALARMIN], the Ki in series [2] came out at 32 nM.

For the molecule `CCCCN(CC)c1nc(C)nc2c1c(C)c(CO)n2-c1c(C)cc(C)cc1C`, the Ki in series [2] worked out at 6 nM.

In turn, `CC#C[C@]1(O)CC[C@H]2[C@@H]3CCC4=CC(=O)CCC4=C3C(c3ccc(N(C)C)cc3)=C[C@@]21C` returned an IC50 in series [1] of 307 nM.

Values taken from ChEMBL document CHEMBL1933018 (Bioorg Med Chem Lett, 2012).
